Data set [1] relates to Staphylococcus aureus. Kind of data set: Antibacterial activity against methicillin-resistant Staphylococcus aureus ATCC BAA-44 after overnight incubation by broth microdilution assay in presence of 4 ug/ml amoxicillin and 2 ug/ml clavulanic acid. In kind it is functional. In short, it runs like this: (§1)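 Resensitization screen: compound from a 5 mg/mL DMSO stock, 2-fold serially diluted in MHB from 32 μg/mL final. Antibiotic was held at its CLSI-susceptible level: amoxicillin/clavulanic acid 4/2 μg/mL, cefazolin 8 μg/mL, meropenem 4 μg/mL. Final MRSA inoculum OD600 0.001, overnight at 37 °C with shaking. MRC was the concentration giving no visible overnight growth.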

The subject of data set [2] is Staphylococcus aureus. Kind of data set: Antibacterial activity against methicillin-resistant Staphylococcus aureus ATCC 33592 after overnight incubation by broth microdilution assay in presence of 4 ug/ml meropenem. It is filed as functional. In short, it runs like this: as §1
In general terms: Broth dilution looks for growth in wells or tubes with falling amounts of substance.

For data set [3], the system named is Staphylococcus aureus. Briefly: Antibacterial activity against methicillin-resistant Staphylococcus aureus ATCC BAA-44 after overnight incubation by broth microdilution assay in presence of 8 ug/ml cefazolin. It is filed as functional. In short, it runs like this:
as §1

The nature of data set [4]: Cytotoxicity against human HeLa cells after 24 hrs by CellTiter-Glo assay. It is filed as cell-based. In short, it runs like this: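 HeLa cells seeded at 20 000 cells/well in DMEM with 10% FCS and 1% penicillin/streptomycin, grown 16 h at 37 °C, 5% CO2. Medium renewed, then compound added in DMSO to final 0.5–32 μg/mL, triplicate series. After 24 h at 37 °C, plates equilibrated to room temperature and viability read by CellTiter-Glo luminescence.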

Structures are written as SMILES. Converted amounts (≈) assume the structure as drawn. A value given as a limit tells only on which side of the number the result lay.

Turning to `C=C1CCC[C@@H]2Nc3ccc(Br)cc3[C@]12CCNS(=O)(=O)c1ccccn1`, the MRC in data set [1], in data set [2] and in data set [3] was 32 µg/mL in each case.

Broadly, the GI50 is the concentration at which growth is held to half of that of the control. High values mean less potent growth inhibition, low ones more potent growth inhibition. Compound `C=C1CCC[C@@H]2Nc3c(F)cc(Br)cc3[C@]12CCNS(=O)(=O)c1ccc(F)cc1` returned a GI50 at 24 h in data set [4] of 18.3 µg/mL (≈ 37.9 µM). Besides, the MRC in data set [1], in data set [2] and in data set [3] was 4 µg/mL in each case.

The compound `C=C1CCC[C@@H]2Nc3c(F)cc(Br)cc3[C@]12CCNS(=O)(=O)c1ccc(Cl)c(Cl)c1` showed a GI50 at 24 h in data set [4] of 31 µg/mL (≈ 58 µM). The MRC in data set [1], in data set [2] and in data set [3] was 4 µg/mL in each case.

For `C=C1CCC[C@@H]2Nc3ccc(OC)cc3[C@]12CCNS(=O)(=O)c1ccc(Cl)cc1`, the MRC in data set [1], in data set [2] and in data set [3] was more than 32 µg/mL in each case.

For `C=C1CCC[C@@H]2Nc3c(Br)cccc3[C@]12CCNS(=O)(=O)c1ccc(Cl)cc1`, the MRC in data set [1] is more than 32 µg/mL; in data set [2], 8 µg/mL; in data set [3], 32 µg/mL.

With `C=C1CCC[C@@H]2Nc3ccc(C)cc3[C@]12CCNS(=O)(=O)c1ccc(Cl)cc1`, the MRC is 16 µg/mL in data set [1], 32 µg/mL in data set [2] and 16 µg/mL in data set [3].

`C=C1CCC[C@@H]2Nc3c(F)cc(Cl)cc3[C@]12CCNS(=O)(=O)c1ccc(Cl)cc1`: the MRC in data set [1] is 16 µg/mL; in data set [2], 32 µg/mL; in data set [3], 16 µg/mL.

For the compound `C=C1CCC[C@@H]2Nc3ccc(Br)cc3[C@]12CCNS(=O)(=O)c1ccc(C#N)cc1`, the MRC in data set [1] worked out at 16 µg/mL; in data set [2] it was 16 µg/mL; in data set [3], 8 µg/mL.

For the compound `C=C1CCC[C@@H]2Nc3ccc(Br)cc3[C@]12CCN(C)S(=O)(=O)c1ccc(Cl)cc1`, the MRC in data set [1], in data set [2] and in data set [3] was more than 32 µg/mL throughout.

In the case of `C=C1CCC[C@@H]2Nc3ccc(Br)cc3[C@]12CCNS(=O)(=O)c1ccc(NC(C)=O)cc1`, the values for the MRC in data set [1], in data set [2] and in data set [3] were more than 32 µg/mL, 32 µg/mL and more than 32 µg/mL, respectively.

Consider `C=C1CCC[C@@H]2Nc3ccc(Br)cc3[C@]12CCNS(=O)(=O)c1ccc(C)cc1`, for which the MRC in data set [1], in data set [2] and in data set [3] was more than 32 µg/mL throughout.

`C=C1CCC[C@@H]2Nc3ccc(Br)cc3[C@]12CCN`: the MRC in data set [1], in data set [2] and in data set [3] was 32 µg/mL each time.

As to `C=C1CCC[C@@H]2Nc3ccc(Br)cc3[C@]12CCNS(=O)(=O)c1ccc(F)cc1`, the MRC in data set [1], in data set [2] and in data set [3] was more than 32 µg/mL throughout.

Turning to `C=C1CCC[C@@H]2N(S(=O)(=O)c3ccc(Cl)cc3)c3ccc(Br)cc3[C@]12CCNS(=O)(=O)c1ccc(Cl)cc1`, the MRC in data set [1], in data set [2] and in data set [3] was more than 32 µg/mL each time.

On to `C=C1CCC[C@@H]2Nc3ccc(Br)cc3[C@]12CCNC(=O)c1ccc(Cl)cc1`, for which the MRC in data set [1], in data set [2] and in data set [3] was more than 32 µg/mL throughout.

As for `C=C1CCC[C@@H]2Nc3ccc(Br)cc3[C@]12CCN(S(=O)(=O)c1ccc(Cl)cc1)S(=O)(=O)c1ccc(Cl)cc1`, the MRC in data set [1], in data set [2] and in data set [3] was more than 32 µg/mL each time.

As to `C=C1CCC[C@@H]2Nc3ccc(Br)cc3[C@]12CCNS(=O)(=O)c1ccc(N)cc1`, the MRC in data set [1], in data set [2] and in data set [3] was 16 µg/mL in each case.

Take `C=C1CCC[C@@H]2N(C(=O)c3ccc(Cl)cc3)c3ccc(Br)cc3[C@]12CCNS(=O)(=O)c1ccc(Cl)cc1`: the MRC in data set [1], in data set [2] and in data set [3] was more than 32 µg/mL throughout.

For `C=C1CCC[C@@H]2Nc3ccccc3[C@]12CCNS(=O)(=O)c1ccc(Cl)cc1`, the MRC in data set [1], in data set [2] and in data set [3] was 16 µg/mL each time.

Turning to `C=C1CCC[C@@H]2Nc3ccc(Br)cc3[C@]12CCNS(=O)(=O)c1ccc(Cl)cc1Cl`, the figures for the MRC in data set [1], in data set [2] and in data set [3] were 8 µg/mL, 4 µg/mL and more than 32 µg/mL, respectively.

As for `C=C1CCC[C@@H]2Nc3ccc(Br)cc3[C@]12CCN(C(=O)c1ccc(Cl)cc1)S(=O)(=O)c1ccc(Cl)cc1`, the MRC in data set [1], in data set [2] and in data set [3] was more than 32 µg/mL each time.

Turning to `C=C1CCC[C@@H]2Nc3ccc(Br)cc3[C@]12CCNS(=O)(=O)c1ccccc1`, the MRC in data set [1] was 8 µg/mL; in data set [2], 16 µg/mL; in data set [3], 8 µg/mL.

On to `C=C1CCC[C@@H]2Nc3cccc(Br)c3[C@]12CCNS(=O)(=O)c1ccc(Cl)cc1`, for which the MRC in data set [1] worked out at 32 µg/mL; in data set [2], 16 µg/mL; in data set [3], 16 µg/mL.

`C=C1CCC[C@@H]2Nc3ccc(Br)cc3[C@]12CCNC(=O)C(F)(F)F`: the MRC is more than 32 µg/mL in data set [1], 32 µg/mL in data set [2] and more than 32 µg/mL in data set [3].

`C=C1CCC[C@@H]2Nc3ccc(F)cc3[C@]12CCNS(=O)(=O)c1ccc(Cl)cc1`: the MRC in data set [1], in data set [2] and in data set [3] was 16 µg/mL throughout.

Turning to `C=C1CCC[C@@H]2N(C)c3ccc(Br)cc3[C@]12CCNS(=O)(=O)c1ccc(Cl)cc1`, the MRC in data set [1], in data set [2] and in data set [3] was more than 32 µg/mL in each case.

For the compound `C=C1CCC[C@@H]2Nc3c(ccc4ccccc34)[C@]12CCNS(=O)(=O)c1ccc(Cl)cc1`, the MRC in data set [1], in data set [2] and in data set [3] was more than 32 µg/mL throughout.

For `C=C1CCC[C@@H]2Nc3ccc(Br)cc3[C@]12CCNS(=O)(=O)c1ccc([N+](=O)[O-])cc1`, the MRC in data set [1], in data set [2] and in data set [3] was more than 32 µg/mL throughout.

In the case of `C=C1CCC[C@@H]2Nc3cc(Br)ccc3[C@]12CCNS(=O)(=O)c1ccc(Cl)cc1`, the MRC in data set [1], in data set [2] and in data set [3] was 16 µg/mL each time.

On to `C=C1CCC[C@@H]2Nc3ccc(Br)cc3[C@]12CCNC(=O)CCCC`, for which the MRC in data set [1] is more than 32 µg/mL; in data set [2], 32 µg/mL; in data set [3], more than 32 µg/mL.
